Experiments:
[1] = system: MV-4-11 cells (biphenotypic B myelomonocytic leukemia); assay: In vitro antiproliferative assay; assay type: cell-based, human; settings: for IC50: Homo sapiens, MV4-11, 72 h, read-out: IC50 ± SD
[2] = system: MCF-7 cells (human breast carcinoma); assay: In vitro antiproliferative assay; assay type: cell-based; settings: for IC50: Homo sapiens, MCF7, 72 h, read-out: IC50 ± SD
[3] = system: JURKAT cells (human leukemic T-cell lymphoblast); assay: In vitro antiproliferative assay; assay type: cell-based; settings: for IC50: Homo sapiens, Jurkat, 72 h, read-out: IC50 ± SD
[4] = system: HT-29 cells (human colon adenocarcinoma); assay: In vitro antiproliferative assay; assay type: cell-based; settings: for IC50: Homo sapiens, HT-29, 72 h, read-out: IC50 ± SD
[5] = system: Hep-G2 cells (human hepatocellular carcinoma); assay: In vitro antiproliferative assay; assay type: cell-based; settings: for IC50: Homo sapiens, HepG2, 72 h, read-out: IC50 ± SD
[6] = system: HeLa cells (human cervical carcinoma); assay: In vitro antiproliferative assay; assay type: cell-based; settings: for IC50: Homo sapiens, 72 h, read-out: IC50 ± SD
[7] = system: Du-145 cells (human prostate carcinoma); assay: In vitro antiproliferative assay; assay type: cell-based; settings: for IC50: Homo sapiens, DU-145, 72 h, read-out: IC50 ± SD
[8] = system: MCF-10A normal human mammary gland epithelial cells; assay: cells; assay type: cell-based; settings: for IC50: Homo sapiens, MCF-10A, 72 h, read-out: IC50 ± SD; for cytotoxic activity against MCF-10A, times lower than against cancer cell lines: MCF-10A vs MCF-7, JURKAT, HT-29, Hep-G2, HeLa, Du-145, DAUDI; for cytotoxic activity against MCF-10A, times lower than against cancer cells: MCF-10A vs MV4-11 (cancer cell lines)
[9] = Determination of lipophilicity by RP UPLC; assay type: physicochemical; settings: for -S (slope of the regression curve): log k = log kw + SΦ; for log kw (capacity factor of the analyte in pure water): Kinetex C18, methanol 0.65-0.95 v/v, 25 °C
Method in brief: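 Kinetex C18 column (150 × 4.6 mm, 2.6 µm) on a UPLC with UV detection at 254 nm. Test compound was dissolved in methanol at 10 µg/ml. Isocratic methanol fractions ran at 0.5 ml/min and 25 °C. Dead time was taken from uracil. log k was regressed linearly on methanol fraction Φ (Soczewiński–Wachtmeister), giving log kw as the intercept and S as the slope.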

[10] = system: DAUDI cells (Burkitt lymphoma); assay: In vitro antiproliferative assay; assay type: cell-based, human; settings: for IC50: Homo sapiens, Daudi, 72 h, read-out: IC50 ± SD
[11] = system: human cancer cell lines (MV-4-11, MCF-7, JURKAT, HT-29, Hep-G2, HeLa, Du-145, DAUDI); assay: In vitro antiproliferative assay, summary over several cancer cell lines; assay type: cell-based; settings: read-out: IC50 values in relation to other cell lines

Structure (SMILES)	IC50 [1] [µg/mL]	IC50 [2] [µg/mL]	IC50 [3] [µg/mL]	IC50 [4] [µg/mL]	IC50 [5] [µg/mL]	IC50 [6] [µg/mL]	IC50 [7] [µg/mL]	IC50 [8] [µg/mL]	Φ0 lipophilicity parameter (−log kw/S) [9]	-S (slope of the regression curve) [9]	IC50 [10] [µg/mL]	log kw (capacity factor of the analyte in pure water) [9]	cytotoxic activity against MCF-10A, times lower than against cancer cell lines [8]	cytotoxic activity against MCF-10A, times lower than against cancer cells [8]	IC50 [11] [µg/mL]	also measured
CC(=O)c1ccc([N+]2=NN(CCCl)CC2)cc1.[Cl-] [2a, 3-(4-Acetylphenyl)-1-(2-chloroethyl)-4,5-dihydro-1H-1,2,3-triazol-3-ium chloride]	13.4 ± 5.94	45.1 ± 1.65	66.2 ± 13.4	49.3 ± 17.4	38.5 ± 12.3	39.4 ± 9.77	89 ± 9.31	80 ± 8.43	1.958	0.755						
ClCCN1CC[N+](c2ccccc2)=N1.[Cl-] [2b, 1-(2-Chloroethyl)-3-phenyl-4,5-dihydro-1H-1,2,3-triazol-3-ium chloride]	44.6 ± 4.37	50.4 ± 8.08	68.5 ± 6.36	48.9 ± 18.7	37.9 ± 17.1	39.4 ± 11.5			1.519	1.318	40.2 ± 4.29	−2.002				
Cc1ccc([N+]2=NN(CCCl)CC2)cc1.[Cl-] [2c, 1-(2-Chloroethyl)-3-p-tolyl-4,5-dihydro-1H-1,2,3-triazol-3-ium chloride]	5.42 ± 2.52	19.8 ± 3.02	13.1 ± 0.503	16.2 ± 7.37	23.8 ± 5.36	18.1 ± 7.04	36.4 ± 5.29	61.6 ± 13.1	1.338	2.000	4.91 ± 1.53		1–5 times	6–11 times	12.5 to 36.4	
FC(F)(F)c1cccc([N+]2=NN(CCCl)CC2)c1.[Cl-] [2d, 1-(2-Chloroethyl)-3-(3-(trifluoromethyl)phenyl)-4,5-dihydro-1H-1,2,3-triazol-3-ium chloride]	5.59 ± 3.03	16.5 ± 4.14	24.3 ± 1.22	31.7 ± 5.45	14.9 ± 1.08	22.7 ± 2.98	30.9 ± 3.15	32.6 ± 2.79	1.204	2.802	17.6 ± 2.29	−3.373	1–5 times	6–11 times	12.5 to 36.4	
ClCCN1CC[N+](c2ccc(Cl)cc2)=N1.[Cl-] [2e, 1-(2-Chloroethyl)-3-(4-chlorophenyl)-4,5-dihydro-1H-1,2,3-triazol-3-ium chloride]	7.69 ± 3.17	15.1 ± 2.77	13.6 ± 3	31.9 ± 8.14	14.9 ± 4.66	12.5 ± 2.23	30.1 ± 10.2	49.3 ± 15.5	1.196	2.928	13.6 ± 3.66	−3.503	1–5 times	6–11 times	12.5 to 36.4	
CCOC(=O)c1ccc([N+]2=NN(CCCl)CC2)cc1.[Cl-] [2f, 1-(2-Chloroethyl)-3-(4-(ethoxycarbonyl)phenyl)-4,5-dihydro-1H-1,2,3-triazol-3-ium chloride]	6.16 ± 1.76	20.9 ± 2.19	36 ± 7.11	5.59 ± 0.632	27.8 ± 10.1	23.5 ± 3.32	22.8 ± 10.1	42 ± 17.3	1.301	2.259	61.9 ± 24.8			6–11 times		
O=[N+]([O-])c1ccc([N+]2=NN(CCCl)CC2)cc1.[Cl-] [2g, 1-(2-Chloroethyl)-3-(4-nitrophenyl)-4,5-dihydro-1H-1,2,3-triazol-3-ium chloride]	14.1 ± 7.75	23.9 ± 7.48	49.1 ± 14.1	47.6 ± 3.42	32.1 ± 1.4	29 ± 5.35	34.1 ± 1.35	36.6 ± 9.52	2.532	0.594						
Fc1ccc([N+]2=NN(CCCl)CC2)cc1.[Cl-] [2i, 1-(2-Chloroethyl)-3-(4-fluorophenyl)-4,5-dihydro-1H-1,2,3-triazol-3-ium chloride]	51.4 ± 11.9	61.4 ± 21.8			70.2 ± 13.9	51.3 ± 14.7			1.824	1.027	75.6 ± 17.8	−1.873				
N.N.[Cl][Pt][Cl] [cis-platin, reference compound]																IC50 ± SD ([1]; MV-4-11, 72 h exposure, MTT): 0.76 ± 0.184 µg/mL; IC50 ± SD ([2]; MCF-7, 72 h exposure, SRB): 1.73 ± 0.443 µg/mL; IC50 ± SD ([3]; JURKAT, 72 h exposure, MTT): 0.24 ± 0.056 µg/mL; IC50 ± SD ([4]; HT-29, 72 h exposure, SRB): 3.63 ± 0.715 µg/mL; IC50 ± SD ([5]; Hep-G2, 72 h exposure, SRB): 0.68 ± 0.147 µg/mL; IC50 ± SD ([6]; 72 h exposure, SRB): 0.37 ± 0.137 µg/mL; IC50 ± SD ([7]; Du-145, 72 h exposure, SRB): 0.59 ± 0.086 µg/mL; IC50 ± SD ([10]; DAUDI, 72 h exposure, MTT): 1.07 ± 0.208 µg/mL; IC50 ± SD ([8]; MCF-10A normal cells, 72 h exposure, SRB): 4.65 ± 1.171 µg/mL
